The target in one assay is T1, Acetylcholinesterase (Rattus norvegicus, UniProt P37136).
T1 sequence (P37136 whole entry): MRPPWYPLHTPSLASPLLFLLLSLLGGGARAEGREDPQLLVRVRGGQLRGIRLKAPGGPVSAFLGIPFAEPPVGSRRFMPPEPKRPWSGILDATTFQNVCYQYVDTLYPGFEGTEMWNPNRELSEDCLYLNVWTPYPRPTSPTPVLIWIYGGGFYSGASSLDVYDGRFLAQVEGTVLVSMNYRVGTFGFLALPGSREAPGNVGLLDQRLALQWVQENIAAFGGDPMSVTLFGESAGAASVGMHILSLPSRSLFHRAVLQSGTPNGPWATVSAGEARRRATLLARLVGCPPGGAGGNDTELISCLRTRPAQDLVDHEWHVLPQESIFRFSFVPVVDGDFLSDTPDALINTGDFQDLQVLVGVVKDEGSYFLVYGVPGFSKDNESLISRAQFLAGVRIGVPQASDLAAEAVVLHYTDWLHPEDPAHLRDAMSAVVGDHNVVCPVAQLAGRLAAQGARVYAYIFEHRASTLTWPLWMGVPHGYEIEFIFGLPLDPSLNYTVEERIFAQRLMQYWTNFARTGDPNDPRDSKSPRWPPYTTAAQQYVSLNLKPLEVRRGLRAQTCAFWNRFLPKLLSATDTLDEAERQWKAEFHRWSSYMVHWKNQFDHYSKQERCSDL
Description: Inhibition of AChE in rat cortex after 15 mins by modified Ellman's method.

The target in another assay is Butyrylcholinesterase (Rattus norvegicus, UniProt Q9JKC1). Briefly: Inhibition of BChE in rat serum after 15 mins by modified Ellman's method. Type of assay: cell-free. Summed up: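 Enzyme source was rat serum. Substrate butyrylthiocholine iodide 0.4 mmol/L in sodium phosphate buffer ([…]). Serum was incubated with the test compound at several concentrations at 37 °C for 15 min. Activity was read spectrophotometrically by a modified Ellman method, with IC50 derived from the concentration series.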

SMILES strings stand for the structures.

Results on 24 compounds are retold here after ChEMBL document CHEMBL1152562, “Design, synthesis and evaluation of flavonoid derivatives as potent AChE inhibitors” (Bioorg Med Chem, 2009).

Sequence of Butyrylcholinesterase (Q9JKC1 whole entry): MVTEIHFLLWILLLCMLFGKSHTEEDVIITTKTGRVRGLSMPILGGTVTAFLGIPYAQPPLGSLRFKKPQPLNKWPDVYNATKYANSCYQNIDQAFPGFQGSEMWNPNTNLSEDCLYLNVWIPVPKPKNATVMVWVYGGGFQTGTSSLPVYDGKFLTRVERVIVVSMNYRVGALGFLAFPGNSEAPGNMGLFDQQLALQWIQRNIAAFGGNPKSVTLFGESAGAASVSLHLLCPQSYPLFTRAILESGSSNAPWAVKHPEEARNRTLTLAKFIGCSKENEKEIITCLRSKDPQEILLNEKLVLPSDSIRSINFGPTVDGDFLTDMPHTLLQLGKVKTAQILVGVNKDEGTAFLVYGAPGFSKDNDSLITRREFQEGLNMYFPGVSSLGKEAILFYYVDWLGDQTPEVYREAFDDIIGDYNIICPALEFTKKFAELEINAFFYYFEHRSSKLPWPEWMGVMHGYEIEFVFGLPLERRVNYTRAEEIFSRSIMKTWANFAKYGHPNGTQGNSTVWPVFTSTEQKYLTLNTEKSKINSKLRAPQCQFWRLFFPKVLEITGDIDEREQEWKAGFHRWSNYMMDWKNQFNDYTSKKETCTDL

`CCN(C)Cc1ccc(-c2coc3cc(OC)c(OC)cc3c2=O)cc1`: the IC50 at Acetylcholinesterase came out at 0.171 µM; against Butyrylcholinesterase it was 61 µM.
The like results for `CCN(CC)Cc1cccc(/C=C/C(=O)c2cc(OC)c(OC)cc2O)c1` were, in that order, 1.61 µM and above 100 µM.
In the case of `CCN(CC)Cc1ccc(C2CC(=O)c3cc(OC)c(OC)cc3O2)cc1` (stereo not drawn), the figures for the half-inhibitory concentration (IC50) on Acetylcholinesterase and against Butyrylcholinesterase were 4.97 µM and above 100 µM, respectively.
With `COc1cc2occ(-c3cccc(CN4CCCC4)c3)c(=O)c2cc1OC`, the IC50 at Acetylcholinesterase was 0.07 µM; on Butyrylcholinesterase, above 100 µM.
The like results for `COc1cc2oc(-c3ccc(CN4CCCC4)cc3)cc(=O)c2cc1OC` were, in that order, 0.055 µM and 89.7 µM.
As for `COc1cc(O)c(C(=O)/C=C/c2cccc(CN3CCCC3)c2)cc1OC`, the concentration for half-maximal inhibition (IC50) is 0.047 µM on Acetylcholinesterase and 77.3 µM against Butyrylcholinesterase.
The matching figures for `COc1cc2oc(-c3cccc(CN4CCCC4)c3)cc(=O)c2cc1OC`: 0.704 µM and above 100 µM.
The like results for `COc1cc2c(cc1OC)C(=O)CC(c1cccc(CN3CCCC3)c1)O2` (stereo not drawn) were, in that order, 5.36 µM and above 100 µM.
For `COc1cc(O)c(C(=O)/C=C/c2ccc(CN3CCCC3)cc2)cc1OC`, the half-inhibitory concentration (IC50) was 0.037 µM at Acetylcholinesterase and above 100 µM against Butyrylcholinesterase.
The like results for `CCN(CC)Cc1ccc(/C=C/C(=O)c2cc(OC)c(OC)cc2O)cc1` were, in that order, 0.103 µM and above 100 µM.
The matching figures for `COc1cc2c(cc1OC)C(=O)CC(c1ccc(CN3CCCCC3)cc1)O2` (stereo not drawn): 0.248 µM and 48 µM.
Regarding `CCN(C)Cc1ccc(-c2cc(=O)c3cc(OC)c(OC)cc3o2)cc1`, the concentration for half-maximal inhibition (IC50) on Acetylcholinesterase was 0.336 µM; against Butyrylcholinesterase, above 100 µM.
The like results for `COc1cc(O)c(C(=O)/C=C/c2ccc(CN3CCCCC3)cc2)cc1OC` were, in that order, 0.122 µM and above 100 µM.
The like results for `COc1cc2c(cc1OC)C(=O)CC(c1ccc(CN3CCCC3)cc1)O2` (stereo not drawn) were, in that order, 1.24 µM and 68.2 µM.
The matching figures for `CCN(CC)Cc1ccc(-c2coc3cc(OC)c(OC)cc3c2=O)cc1`: 0.599 µM and above 100 µM.
`CCN(CC)Cc1cccc(C2CC(=O)c3cc(OC)c(OC)cc3O2)c1` (stereo not drawn): the values for the IC50 against Acetylcholinesterase and against Butyrylcholinesterase were 172 µM and above 100 µM, respectively.
On to `COc1cc2oc(-c3ccc(CN4CCCCC4)cc3)cc(=O)c2cc1OC`, for which the concentration for half-maximal inhibition (IC50) on Acetylcholinesterase was 0.034 µM; against Butyrylcholinesterase, 75.2 µM.
The like results for `CCN(C)Cc1ccc(/C=C/C(=O)c2cc(OC)c(OC)cc2O)cc1` were, in that order, 0.126 µM and above 100 µM.
With `CCN(C)Cc1ccc(C2CC(=O)c3cc(OC)c(OC)cc3O2)cc1` (stereo not drawn), the figures for the IC50 at Acetylcholinesterase and at Butyrylcholinesterase were 4.67 µM and above 100 µM, respectively.
The like results for `COc1cc2occ(-c3ccc(CN4CCCC4)cc3)c(=O)c2cc1OC` were, in that order, 0.004 µM and 18.3 µM.
The matching figures for `CCN(CC)Cc1ccc(-c2cc(=O)c3cc(OC)c(OC)cc3o2)cc1`: 0.639 µM and 64.6 µM.
The like results for `CCN(CC)Cc1cccc(-c2coc3cc(OC)c(OC)cc3c2=O)c1` were, in that order, 0.56 µM and above 100 µM.
As for `CCN(CC)Cc1cccc(-c2cc(=O)c3cc(OC)c(OC)cc3o2)c1`, the values for the IC50 against Acetylcholinesterase and against Butyrylcholinesterase were 5.99 µM and above 100 µM, respectively.
With `COc1cc2occ(-c3ccc(CN4CCCCC4)cc3)c(=O)c2cc1OC`, the half-inhibitory concentration (IC50) was 0.068 µM against Acetylcholinesterase and above 100 µM at Butyrylcholinesterase.

By IC50 is commonly meant the concentration that inhibits the measured activity by half.
